pIC50: −log10 of the molar value.
What was measured:
[1] = test system: HFF; test: Compound was evaluated for the visual cytotoxicity scored on HFF cells at time of HCMV plaque enumeration; type: functional, cell-based; conditions: Homo sapiens
Method in brief: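 Stationary HFF cells not affected by virus in the HCMV plaque assay, inspected microscopically for cytotoxicity when plaques were counted (after 7–10 days at 37 °C). Reported as IC50.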

[2] = test system: KB; test: Compound was evaluated for the inhibition of KB cell growth determined in quadruplicate assay; type: functional, cell-based; conditions: Homo sapiens
Method in brief: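 KB cells at 3000–5000/well, compound added in quadruplicate at six to eight concentrations, 48 h at 37 °C (about two population doublings). Cells fixed with ethanol, stained with crystal violet, eluted dye read at 570 nm. IC50 from regression of percent inhibition on log concentration.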

[3] = test system: Human betaherpesvirus 5; test: Compound was evaluated for the antiviral activity against HCMV determined by using Plaque assay; type: functional, organism-based
Method in brief: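 Towne strain HCMV (plaque-purified P0) on HFF monolayers, about 100 PFU/cm², 2 h adsorption at 37 °C. Compounds added in growth medium, four to eight concentrations, duplicate wells. Incubated 7–10 days at 37 °C, then crystal violet stain and microscopic plaque count. Percent plaque reduction versus no-drug wells, regressed on log concentration to give IC50.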

[4] = test system: Human alphaherpesvirus 1; test: Compound was evaluated for the antiviral activity against HSV-1 determined by using ELISA method; type: functional, organism-based
Method in brief: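 HSV-1 (KOS strain in most experiments) at 100 PFU/well on BSC-1 cells (10 000/well), drug in quadruplicate, 3–5 days at 37 °C. Wells blocked, probed with HRP-conjugated rabbit anti-HSV-1 antibody, developed with tetramethylbenzidine and read at 450 and 570 nm. Percent absorbance reduction versus virus-only wells; IC50 from regression on log concentration.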

[5] = test system: Human betaherpesvirus 5; test: Compound was evaluated for the antiviral activity against HCMV determined by using Yield reduction assay; type: functional
Method in brief: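 HFF cells at 12 500 cells/well, infected with Towne HCMV at MOI 0.5–1 PFU/cell. Compounds added after adsorption, 1:3 serial dilutions spanning about 1000-fold (e.g. 100–0.14 μM), in duplicate. 7 days at 37 °C, one freeze-thaw, then progeny titred by plaque count on fresh HFF plates. Reported as IC90.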

Clc1cc2nc(Br)[nH]c2cc1Cl
pIC50 [1]: 4.68 | pIC50 [2]: 4.25 | pIC50 [3]: 4.92

Clc1nc2cc(Cl)c(Cl)cc2[nH]1
pIC50 [1]: 4.62 | pIC50 [4]: 4.29 | pIC50 [2]: 4.72 | pIC50 [3]: 5.19

OC[C@H]1O[C@H](n2c(Br)nc3cc(Cl)c(Cl)cc32)[C@@H](O)[C@H]1O
pIC50 [1]: 3.93 | pIC50 [4]: 3.89 | IC90 [5]: 0.2 µM | pIC50 [2]: < 4.00 | pIC50 [3]: 6.15

CC(=O)OC[C@H]1O[C@@H](n2c(Br)nc3cc(Cl)c(Cl)cc32)[C@H](OC(C)=O)[C@@H]1OC(C)=O
pIC50 [1]: 4.00 | pIC50 [4]: < 4.00 | IC90 [5]: 0.2 µM | pIC50 [2]: 4.60 | pIC50 [3]: 5.82

CC(=O)OC[C@H]1O[C@@H](n2c(Cl)nc3cc(Cl)c(Cl)cc32)[C@H](OC(C)=O)[C@@H]1OC(C)=O
pIC50 [1]: 4.00 | IC90 [5]: 0.2 µM | pIC50 [2]: < 4.00 | pIC50 [3]: 5.70

OC[C@H]1O[C@@H](n2c(Cl)nc3cc(Cl)c(Cl)cc32)[C@H](O)[C@@H]1O
pIC50 [1]: 3.62 | pIC50 [4]: 3.99 | IC90 [5]: 1.4 µM | pIC50 [2]: 3.68 | pIC50 [3]: 5.54

Nc1nc2cc(Cl)c(Cl)cc2n1C1O[C@H](CO)[C@@H](O)[C@H]1O (some centres not stated)
pIC50 [1]: 4.49 | pIC50 [4]: 4.30 | IC90 [5]: 8 µM | pIC50 [2]: 4.40 | pIC50 [3]: 4.40

OC[C@H]1OC(n2c(I)nc3cc(Cl)c(Cl)cc32)[C@H](O)[C@@H]1O (some centres not stated)
pIC50 [1]: 3.93 | pIC50 [4]: 4.68 | IC90 [5]: 26 µM | pIC50 [2]: 4.64 | pIC50 [3]: 4.52

OC[C@H]1OC(n2c(O)nc3cc(Cl)c(Cl)cc32)[C@H](O)[C@@H]1O (some centres not stated)
pIC50 [1]: 4.00 | pIC50 [3]: < 4.00

O=[N+]([O-])c1c(Cl)c(Cl)cc2c1nc(O)n2C1O[C@H](CO)[C@@H](O)[C@H]1O (some centres not stated)
pIC50 [1]: 4.00 | pIC50 [4]: < 4.00 | pIC50 [3]: < 4.00

Nc1nc2cc(Cl)c(Cl)cc2[nH]1
pIC50 [1]: 4.00 | pIC50 [4]: < 4.00 | pIC50 [2]: < 4.00 | pIC50 [3]: 4.00

OC[C@H]1O[C@@H](n2cnc3cc(Cl)c(Cl)cc32)[C@H](O)[C@@H]1O [DICHLORORIBOBENZIMIDAZOLE]
pIC50 [1]: 4.62 | IC90 [5]: 19 µM | pIC50 [2]: 4.44

O=C(O)P(=O)(O)O [FOSCARNET SODIUM]
pIC50 [1]: < 4.00

Nc1nc2c(ncn2COC(CO)CO)c(=O)[nH]1 [GANCICLOVIR]
pIC50 [1]: < 4.00 | IC90 [5]: 1.6 µM | pIC50 [2]: < 4.00

From ChEMBL document CHEMBL1128463, “Design, synthesis, and antiviral activity of certain 2,5,6-trihalo-1-(beta-D-ribofuranosyl)benzimidazoles” (J Med Chem, 1995)
